Measured values: ChEMBL document CHEMBL1131048, “Antiviral activities of methylated nordihydroguaiaretic acids. 1. Synthesis, structure identification, and inhibition of tat-regulated HIV transactivation” (J Med Chem, 1998)

Assays:
Conditions in all cases: Chlorocebus aethiops
COS-1 [1] = test: Compound tested for inhibition of HIV Tat-regulated Transactivation in COS cells at a concentration of 10 uM.; format: functional
In short: (§1)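 COS cells in IMDM with 10% FBS, penicillin, streptomycin and Fungizone, 37 °C, 5% CO2, seeded in triplicate at ca. 1.5×10^5 cells/well and grown 24 h to 50% confluence. Calcium phosphate cotransfection with CMV-driven tat plasmid (0.20 µg/well) and HIV LTR-SEAP plasmid (0.40 µg/well) for 18 h. Compound then added in medium with 0.30% DMSO final, for 48 h.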

COS-1 [2] = test: Inhibitory activity against HIV Tat-regulated Transactivation in COS cells.; format: functional, cell-based; in short: as §1
COS-1 [3] = test: Compound tested for inhibition of HIV Tat-regulated Transactivation in COS cells at a concentration of 3 uM.; format: functional; in short: as §1
COS-1 [4] = test: Compound tested for inhibition of HIV Tat-regulated Transactivation in COS cells at a concentration of 1 uM.; format: functional; in short: as §1
COS-1 [5] = test: Compound tested for inhibition of HIV Tat-regulated Transactivation in COS cells at a concentration of 100 uM.; format: functional; in short: as §1
COS-1 [6] = test: Compound tested for inhibition of HIV Tat-regulated Transactivation in COS cells at a concentration of 60 uM.; format: functional; in short: as §1
COS-1 [7] = test: Compound tested for inhibition of HIV Tat-regulated Transactivation in COS cells at a concentration of 20 uM.; format: functional; in short: as §1
COS-1 [8] = test: Compound tested for inhibition of HIV Tat-regulated Transactivation in COS cells at a concentration of 30 uM.; format: functional; in short: as §1

| SMILES | inhibition at 10 µM (COS-1 [1]) | IC50 (COS-1 [2]) | inhibition at 3 µM (COS-1 [3]) | inhibition at 1 µM (COS-1 [4]) | inhibition at 100 µM (COS-1 [5]) | inhibition at 60 µM (COS-1 [6]) | inhibition at 20 µM (COS-1 [7]) | inhibition at 30 µM (COS-1 [8]) |
| --- | --- | --- | --- | --- | --- | --- | --- | --- |
| COc1ccc(C[C@@H](C)[C@@H](C)Cc2ccc(O)c(O)c2)cc1O | 5% | 30.8 µM | 2.3% | 5% | 91.3% | 73.7% | 27.5% | 52% |
| COc1ccc(C[C@H](C)[C@H](C)Cc2ccc(OC)c(OC)c2)cc1O (racemic) | 41.7% | 14.3 µM | 27% | 16.5% | 88.3% | 78.3% | 52% | 66% |
| COc1cc(C[C@@H](C)[C@@H](C)Cc2ccc(O)c(O)c2)ccc1O (racemic) | 20.7% | 25 µM | 7.3% | 9% | 92.3% | 83.3% | 38.5% | 56.3% |
| COc1cc(C[C@H](C)[C@H](C)Cc2ccc(OC)c(OC)c2)ccc1O (racemic) | 45% | 13.7 µM | 26.7% | 14.5% | 87.7% | 76.3% | 50.5% | 65% |
| COc1ccc(C[C@@H](C)[C@@H](C)Cc2ccc(O)c(O)c2)cc1OC (racemic) | 20% | 16.5 µM | 14.3% | 12.5% | 96% | 87.7% | 59% | 69.3% |
| COc1ccc(C[C@@H](C)[C@@H](C)Cc2ccc(OC)c(O)c2)cc1O [DIMETHYLNORDIHYDROGUARIERATE ACID] | 19% | 29.9 µM | 8.7% | 9.5% | 85.7% | 70% | 38% | 52% |
| COc1cc(C[C@@H](C)[C@@H](C)Cc2ccc(O)c(OC)c2)ccc1O [MESODIHYDROGUAIARETIC ACID] | 22.3% | 39 µM | 10.3% | 5.5% | 73.7% | 63.7% | 30.5% | 43% |
| COc1ccc(C[C@@H](C)[C@@H](C)Cc2ccc(OC)c(OC)c2)cc1OC [TERAMEPROCOL] | 45% | 11.1 µM | 25.3% | 18.5% | 90.3% | 78.7% | 61% | 70% |
